This is an account of results in ChEMBL document CHEMBL1629488, “Synthesis and biological evaluation of 2-(3',4',5'-trimethoxybenzoyl)-3-aryl/arylaminobenzo[b]thiophene derivatives as a novel class of antiproliferative agents” (Eur J Med Chem, 2010).

SMILES strings stand for the structures.

One test concerns HL-60. As to the kind of experiment: Antiproliferative activity against human HL60 cells after 72 hrs by MTT assay. It is filed as functional, cell-based. To be noted: HL-60, 72 h. A general note: Tetrazolium dyes change colour on reduction, which living cells bring about.
The test system of another test is A549. In words: Antiproliferative activity against human A549 cells after 72 hrs by MTT assay. Format: functional, cell-based. The note with it: A549, 72 h. Summed up:
(§1)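 A549 and HeLa cells grown in DMEM with 10% FBS and penicillin/streptomycin. Plated at 8 × 10^3 cells/well and held 18 h at 37 °C in 5% CO2. Medium replaced with compound in complete medium at varied concentrations for 72 h at 37 °C, then MTT read.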

The test system of a further test is K562. In words: Antiproliferative activity against human K562 cells after 72 hrs by MTT assay. Format: functional, cell-based. The note with it: K562, 72 h.
In a further test the test system is Jurkat. As to the kind of experiment: Antiproliferative activity against human Jurkat cells after 72 hrs by MTT assay. Format: functional, cell-based.
In a further test the test system is HeLa. In words: Antiproliferative activity against human HeLa cells assessed as cell viability after 72 hrs by MTT assay. Format: functional, cell-based. Summed up:
as §1

Test [1] can be described thus: Inhibition of tubulin polymerization after 20 mins by turbidimetry. Summed up:
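Tubulin (10 µM) in glutamate buffer was preincubated with varied compound concentrations at 30 °C, then cooled to 0 °C. GTP was added and the mixture warmed to 30 °C in cuvettes while turbidity was recorded.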

The nature of test [2]: Inhibition of tubulin polymerization after 20 mins by turbidimetry.

In the case of `COc1cc(C(=O)c2sc3ccccc3c2Nc2ccccc2)cc(OC)c1OC`, the IC50 turned out to be 5.2 µM with HL-60; 3 µM in the test on A549; 2.3 µM with K562; 1.6 µM in the test with Jurkat; 2.7 µM in the test with HeLa.

Regarding `CCOc1ccc(Nc2c(C(=O)c3cc(OC)c(OC)c(OC)c3)sc3cc(C)ccc23)cc1`, the IC50 in the test on HL-60 turned out to be 4 µM; in the test on A549, 5.8 µM; with K562, 4.3 µM; in the test with Jurkat, 5 µM; with HeLa, 4.3 µM. The molecule further came in with an inhibition in test [1] of 50%.

For `COc1cc(C(=O)c2sc3ccccc3c2-c2ccc(Cl)cc2)cc(OC)c1OC`, the IC50 in the test with HL-60 worked out at 3.3 µM; in the test with A549, 7.5 µM; in the test with K562, 4.2 µM; with Jurkat, 3.7 µM; in the test with HeLa it was 5.2 µM.

On to `COc1ccc(-c2c(C(=O)c3cc(OC)c(OC)c(OC)c3)sc3ccccc23)cc1`, for which the IC50 in the test with HL-60 was 1.6 µM; with A549, 4.4 µM; in the test with K562 it was 1.7 µM; in the test with Jurkat it was 1.6 µM; with HeLa it was 4.2 µM.

As to `COc1cc(C(=O)c2sc3cc(C)ccc3c2Nc2ccc(C)cc2)cc(OC)c1OC`, the IC50 with HL-60 came to 1.9 µM; in test [2], 15 µM; in the test with A549 it was 1.9 µM; in the test with K562 it was 1.4 µM; in the test with Jurkat it was 2.5 µM; in the test with HeLa it was 0.98 µM.

For the molecule `COc1cc(C(=O)c2sc3ccccc3c2-c2ccccc2)cc(OC)c1OC`, the concentration for half-maximal inhibition (IC50) in the test on HL-60 turned out to be 1.7 µM; in the test with A549, 5 µM; in the test on K562, 2.1 µM; in the test with Jurkat, 1.5 µM; with HeLa it was 1.9 µM.

For `COc1ccc(-c2c(C(=O)c3cc(OC)c(OC)c(OC)c3)sc3ccccc23)c(OC)c1`, the IC50 in the test on HL-60 is 4.6 µM; in the test with A549, 5.8 µM; with K562, 4.1 µM; with Jurkat, 4 µM; in the test on HeLa, 3.9 µM.

As to `COc1cc(C(=O)c2sc3ccccc3c2-c2ccc(F)cc2)cc(OC)c1OC`, the IC50 with HL-60 was found to be 3.2 µM; in the test with A549 it was 3.2 µM; with K562, 2.1 µM; with Jurkat, 2.3 µM; in the test on HeLa, 3 µM.

As for `COc1cc(C(=O)c2sc3ccccc3c2Nc2ccc(C)cc2)cc(OC)c1OC`, the IC50 in the test on HL-60 was determined as 4.6 µM; with A549 it was 2.6 µM; in the test on K562, 1.6 µM; in the test on Jurkat, 1.7 µM; with HeLa, 3.5 µM.

Take `COc1ccccc1-c1c(C(=O)c2cc(OC)c(OC)c(OC)c2)sc2ccccc12`: the IC50 was 2.9 µM with HL-60; > 10 µM with A549; 3.4 µM with K562; 2.9 µM in the test on Jurkat; 5 µM in the test with HeLa.

Take `COc1ccc(OC)c(-c2c(C(=O)c3cc(OC)c(OC)c(OC)c3)sc3ccccc23)c1`: the IC50 in the test with HL-60, in the test with A549, with K562 and in the test on Jurkat was > 10 µM each time.

`COc1cc(C(=O)c2sc3ccccc3c2-c2ccc(SC)cc2)cc(OC)c1OC`: the IC50 with HL-60 is 1.3 µM; in the test on A549, 5.4 µM; in the test with K562 it was 1.8 µM; with Jurkat, 1.9 µM; in the test on HeLa, 3.5 µM.

Consider `CCOc1ccc(-c2c(C(=O)c3cc(OC)c(OC)c(OC)c3)sc3ccccc23)cc1`, for which the IC50 with HL-60 was found to be 3.5 µM; in the test on A549, 3.1 µM; in the test on K562, 3.1 µM; with Jurkat, 4.1 µM; with HeLa, 3 µM.

As to `COc1cc(C(=O)c2sc3ccccc3c2-c2ccc(C)cc2)cc(OC)c1OC`, the IC50 with HL-60 stood at 1.4 µM; with A549, 7.8 µM; in the test on K562, 3.5 µM; in the test on Jurkat it was 3.3 µM; in the test on HeLa it was 3.7 µM.

On to `COc1ccc(-c2c(C(=O)c3cc(OC)c(OC)c(OC)c3)sc3ccccc23)cc1C`, for which the IC50 in the test with HL-60, with A549, in the test on K562, with Jurkat and in the test with HeLa was > 10 µM in each case.

Consider `COc1ccc(Nc2c(C(=O)c3cc(OC)c(OC)c(OC)c3)sc3ccccc23)cc1`, for which the IC50 stood at 3.7 µM in the test with HL-60; 9.3 µM in the test with A549; 2.9 µM in the test with K562; 3.5 µM with Jurkat; 7.7 µM in the test with HeLa.

`COc1cc(C(=O)c2sc3ccccc3c2Nc2ccc(Cl)cc2)cc(OC)c1OC`: the IC50 in the test with HL-60 was found to be 5.4 µM; in the test with A549, 3.1 µM; in the test with K562, 1.1 µM; in the test with Jurkat it was 1.9 µM; in the test with HeLa it was 3.7 µM.

One may read the IC50 as the concentration that inhibits the measured activity by half. A word on the inhibition: it is the change of the read-out against control, counted positive when it falls. A higher inhibition goes with strong suppression.
